This is an account of results in ChEMBL document CHEMBL1144398, “Structure-based design, parallel synthesis, structure-activity relationship, and molecular modeling studies of thiocarbamates, new potent non-nucleoside HIV-1 reverse transcriptase inhibitor isosteres of phenethylthiazolylthiourea derivatives” (J Med Chem, 2005).

Each structure is given as a SMILES string. Bounds are passed on as bounds.

Usually EC50 stands for the concentration needed to bring the measured effect to its halfway point. By EC90 is commonly meant the concentration at which the effect reaches the 90% level. Low readings indicate an effect from little substance, high ones a need for much substance. What is called CC50 is the concentration that lowers cell viability or growth by half. A high value points to lower toxicity to the cells.

Test [1] concerns MT4. The test is described as follows: Ratio of CC50 to that of EC50 determined in MT-4 cells. It counts as functional. The method in brief: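 Selectivity index, calculated as CC50/EC50. CC50 came from MTT viability of mock-infected MT-4 cells and EC50 from MTT-read protection of HIV-1-infected MT-4 cells from cytopathogenicity, with both run in parallel. Values are means of three experiments.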

Test [2] deals with MT4. As to the kind of experiment: Effective concentration require to protect MT-4 cells from human immunodeficiency virus type 1 induced cytopathogenicity was determined by MTT method. It counts as functional, cell-based. In short, it runs like this:
(§1)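 MT-4 cells infected with HIV-1, with test compounds added. Protection from virus-induced cytopathogenicity was read by MTT. EC50 is the concentration giving 50% protection. Values are means of three separate experiments, with variation among triplicates under 10%. Trovirdine served as the reference.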
A general note: Damage to the host cells serves as the signal in cytopathic effect assays.

Test [3] relates to MT4. As to the kind of experiment: Effective concentration require to inhibit human immunodeficiency virus type 1 induced cytopathogenicity in MT-4 cells determined by MTT method. It counts as functional, cell-based. In short, it runs like this: as §1
The test system of the next test is C8166. As to the kind of experiment: Effective concentration required to reduce the amount of p24 antigen levels in wild type human immunodeficiency virus type 1 infected C8166 cultures. It counts as functional. The method in brief: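 C8166 cultures infected with wild-type HIV-1. p24 antigen in the cultures was measured after compound treatment, and EC90 is the concentration that reduces p24 by 90%. Trovirdine served as the reference.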

The test system of test [4] is MT4. The test is described as follows: Cytotoxic concentration required to reduce the viability of mock infected MT-4 cells determined by MTT method. The following applies: Homo sapiens. It counts as functional. The method in brief:
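Viability of mock-infected MT-4 cells, assayed in parallel with the antiviral test, read by MTT. CC50 is the concentration that lowers viability by 50%. Values are means of three separate experiments, with variation among triplicates under 10%. The highest concentration tested was 100 µM.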
On the technique in general: Tetrazolium dyes change colour on reduction, which living cells bring about.

For the compound `Cc1ccc(NC(=S)OCCN2C(=O)c3ccccc3C2=O)cc1`, in the test on MT4 [1], the SI is greater than 5000. Moreover, the EC50 in the test with MT4 [2] is 20 nM; in the test with MT4 [3], 1800 nM. The compound further displayed an EC90 in the test with C8166 of 15 nM. In the test with MT4 [4], the CC50 is greater than 100000 nM.
